Data: ChEMBL document CHEMBL4842318, “A γ-lactam siderophore antibiotic effective against multidrug-resistant Pseudomonas aeruginosa, Klebsiella pneumoniae, and Acinetobacter spp” (Eur J Med Chem, 2021)
Values after ≈ are worked out from the molar mass of the structure shown.

Key:
Pseudomonas aeruginosa [1] = assay: Antibacterial activity against wild type Pseudomonas aeruginosa isolate PR-668 leucine at 533 residue assessed as inhibition of bacterial growth by microdilution method; type: functional
Method in brief: (§1)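 Broth microdilution MIC in iron-depleted (Chelex resin-treated) cation-adjusted Mueller-Hinton broth, following the protocol used for siderophore-containing antibiotics. Inoculum was lowered to 6 × 10^4 cfu/mL.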

Acinetobacter baumannii [2] = assay: Antibacterial activity against carbapenem susceptible Acinetobacter baumannii isolate PR-478 assessed as inhibition of bacterial growth at 1:1 compound to sulbactam concentration by microdilution method; type: functional
Method in brief: (§2)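 Broth microdilution MIC in Chelex-treated, iron-depleted cation-adjusted Mueller-Hinton broth, inoculum 6 × 10^4 cfu/mL. Compound and sulbactam combined 1:1 by mass in a 2-fold dilution series.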

Acinetobacter baumannii [3] = assay: Antibacterial activity against carbapenem resistant Acinetobacter baumannii isolate PR-380 assessed as bacterial growth inhibition by microdilution method; type: functional
Method in brief: (§3)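 Broth microdilution in Chelex-treated, iron-depleted cation-adjusted Mueller-Hinton broth, following the protocol used for siderophore-containing antibiotics; inoculum lowered to 6 × 10^4 cfu/mL; MIC read as growth inhibition, in μg/mL.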

Acinetobacter baumannii [4] = assay: Antibacterial activity against carbapenem resistant Acinetobacter baumannii isolate PR-345 assessed as bacterial growth inhibition by microdilution method; type: functional; method in brief: as §3
[5] = Plasma concentration in SC dosed CD-1 mouse treated four times at 6 hrs interval measured after 1 hrs; type: ADME, organism-based
Method in brief: (§4)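 CD-1 mice dosed SC at 50 mg/kg. Plasma sampled at 0.167 to 24 h, three individual mice per time point, reported as mean and SD in ng/mL.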

Acinetobacter baumannii [6] = assay: Antibacterial activity against carbapenem susceptible Acinetobacter baumannii isolate PR-464 assessed as inhibition of bacterial growth in presence of 20 ug/ml sulbactam by microdilution method; type: functional; conditions: dose 20 µg/ml
Method in brief: (§5)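 MIC by broth microdilution using iron-depleted (Chelex-treated) cation-adjusted Mueller-Hinton broth and 6 × 10^4 cfu/mL inoculum. Compound serially diluted with sulbactam held constant at 20 μg/mL.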

Pseudomonas aeruginosa [7] = assay: Antibacterial activity against Pseudomonas aeruginosa isolate PR-564 leucine at 533 residue assessed as inhibition of bacterial growth by microdilution method; type: functional; method in brief: as §3
Acinetobacter baumannii [8] = assay: Antibacterial activity against carbapenem resistant Acinetobacter baumannii isolate PR-459 assessed as inhibition of bacterial growth at 1:1 compound to sulbactam concentration by microdilution method; type: functional
Method in brief: (§6)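 Iron-depleted (Chelex-treated) cation-adjusted Mueller-Hinton broth microdilution; inoculum 6 × 10^4 cfu/mL. Test agent and sulbactam mixed 1:1 by mass and serially 2-fold diluted together. MIC in μg/mL.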

Acinetobacter baumannii [9] = assay: Antibacterial activity against carbapenem resistant Acinetobacter baumannii isolate PR-351 assessed as bacterial growth inhibition by microdilution method; type: functional; method in brief: as §3
Acinetobacter baumannii [10] = assay: Antibacterial activity against carbapenem resistant Acinetobacter baumannii isolate PR-459 assessed as inhibition of bacterial growth in presence of 20 ug/ml sulbactam by microdilution method; type: functional; conditions: dose 20 µg/ml
Acinetobacter baumannii [11] = assay: Antibacterial activity against carbapenem resistant Acinetobacter baumannii isolate PR-342 assessed as inhibition of bacterial growth in presence of 20 ug/ml sulbactam by microdilution method; type: functional; conditions: dose 20 µg/ml
Acinetobacter baumannii [12] = assay: Antibacterial activity against carbapenem susceptible Acinetobacter baumannii isolate PR-452 assessed as bacterial growth inhibition by microdilution method; type: functional; method in brief: as §1
Pseudomonas aeruginosa [13] = assay: Antibacterial activity against wild type Pseudomonas aeruginosa isolate PR-672 assessed as inhibition of bacterial growth by microdilution method; type: functional; method in brief: as §1
Acinetobacter baumannii [14] = assay: Antibacterial activity against carbapenem resistant Acinetobacter baumannii isolate PR-345 assessed as inhibition of bacterial growth at 1:1 compound to sulbactam concentration by microdilution method; type: functional; method in brief: as §6
Acinetobacter baumannii [15] = assay: Antibacterial activity against carbapenem resistant Acinetobacter baumannii isolate PR-387 assessed as bacterial growth inhibition by microdilution method; type: functional; method in brief: as §3
Acinetobacter baumannii [16] = assay: Antibacterial activity against carbapenem resistant Acinetobacter baumannii isolate PR-319 assessed as bacterial growth inhibition by microdilution method; type: functional; method in brief: as §3
[17] = Antibacterial activity against carbapenem susceptible Acinetobacter nosocomialis isolate PR-362 assessed as bacterial growth inhibition by microdilution method; type: functional; method in brief: as §1
Acinetobacter baumannii [18] = assay: Antibacterial activity against carbapenem susceptible Acinetobacter baumannii isolate PR-434 assessed as inhibition of bacterial growth at 1:1 compound to sulbactam concentration by microdilution method; type: functional; method in brief: as §2
Acinetobacter baumannii [19] = assay: Antibacterial activity against carbapenem resistant Acinetobacter baumannii isolate PR-325 assessed as inhibition of bacterial growth at 1:1 compound to sulbactam concentration by microdilution method; type: functional; method in brief: as §6
Acinetobacter baumannii [20] = assay: Antibacterial activity against carbapenem resistant Acinetobacter baumannii isolate PR-387 assessed as inhibition of bacterial growth in presence of 20 ug/ml sulbactam by microdilution method; type: functional; conditions: dose 20 µg/ml
Pseudomonas aeruginosa [21] = assay: Antibacterial activity against wild type Pseudomonas aeruginosa isolate PR-680 leucine at 533 residue assessed as inhibition of bacterial growth by microdilution method; type: functional; method in brief: as §1
Acinetobacter baumannii [22] = assay: Antibacterial activity against carbapenem resistant Acinetobacter baumannii isolate PR-351 assessed as inhibition of bacterial growth in presence of 20 ug/ml sulbactam by microdilution method; type: functional; conditions: dose 20 µg/ml
Acinetobacter baumannii [23] = assay: Antibacterial activity against carbapenem resistant Acinetobacter baumannii isolate PR-399 assessed as bacterial growth inhibition by microdilution method; type: functional; method in brief: as §3
[24] = Solubility of compound in pH 7.5 phosphate buffer by nephelometry; type: physicochemical
Acinetobacter baumannii [25] = assay: Antibacterial activity against 98 member subset of carbapenem resistant Acinetobacter baumannii assessed as assessed as inhibition of bacterial growth by microdilution method; type: functional; method in brief: as §3
Acinetobacter baumannii [26] = assay: Antibacterial activity against carbapenem resistant Acinetobacter baumannii isolate PR-342 assessed as bacterial growth inhibition by microdilution method; type: functional; method in brief: as §3
[27] = Antibacterial activity against carbapenem susceptible Acinetobacter nosocomialis isolate PR-412 assessed as inhibition of bacterial growth at 1:1 compound to sulbactam concentration by microdilution method; type: functional; method in brief: as §1
Acinetobacter baumannii [28] = assay: Antibacterial activity against carbapenem susceptible Acinetobacter baumannii isolate PR-478 assessed as bacterial growth inhibition by microdilution method; type: functional; method in brief: as §1
Acinetobacter baumannii [29] = assay: Antibacterial activity against carbapenem susceptible Acinetobacter baumannii isolate PR-478 assessed as inhibition of bacterial growth in presence of 20 ug/ml sulbactam by microdilution method; type: functional; conditions: dose 20 µg/ml; method in brief: as §5
Acinetobacter baumannii [30] = assay: Antibacterial activity against panel of 198 clinical isolates Acinetobacter baumannii assessed as inhibition of bacterial growth by microdilution method; type: functional
[31] = Metabolic stability in CD-1 mouse microsomes assessed as half life; type: ADME, Microsome
[32] = Plasma concentration in SC dosed CD-1 mouse treated four times at 6 hrs interval measured after 6 hrs; type: ADME, organism-based; method in brief: as §4
[33] = Plasma protein binding in mouse; conditions: read-out: PPB (converted)
COX-1 = COX-1 (Homo sapiens, UniProt P23219); assay: Inhibition of COX-1 (unknown origin) at 30 uM
[34] = Metabolic stability in human microsomes assessed as half life; type: ADME, Microsome
Acinetobacter baumannii [35] = assay: Antibacterial activity against carbapenem resistant Acinetobacter baumannii isolate PR-401 assessed as inhibition of bacterial growth at 1:1 compound to sulbactam concentration by microdilution method; type: functional; method in brief: as §6
[36] = Plasma concentration in SC dosed CD-1 mouse treated four times at 6 hrs interval measured after 4 hrs; type: ADME, organism-based; method in brief: as §4

Sequence of COX-1 (P23219 whole entry): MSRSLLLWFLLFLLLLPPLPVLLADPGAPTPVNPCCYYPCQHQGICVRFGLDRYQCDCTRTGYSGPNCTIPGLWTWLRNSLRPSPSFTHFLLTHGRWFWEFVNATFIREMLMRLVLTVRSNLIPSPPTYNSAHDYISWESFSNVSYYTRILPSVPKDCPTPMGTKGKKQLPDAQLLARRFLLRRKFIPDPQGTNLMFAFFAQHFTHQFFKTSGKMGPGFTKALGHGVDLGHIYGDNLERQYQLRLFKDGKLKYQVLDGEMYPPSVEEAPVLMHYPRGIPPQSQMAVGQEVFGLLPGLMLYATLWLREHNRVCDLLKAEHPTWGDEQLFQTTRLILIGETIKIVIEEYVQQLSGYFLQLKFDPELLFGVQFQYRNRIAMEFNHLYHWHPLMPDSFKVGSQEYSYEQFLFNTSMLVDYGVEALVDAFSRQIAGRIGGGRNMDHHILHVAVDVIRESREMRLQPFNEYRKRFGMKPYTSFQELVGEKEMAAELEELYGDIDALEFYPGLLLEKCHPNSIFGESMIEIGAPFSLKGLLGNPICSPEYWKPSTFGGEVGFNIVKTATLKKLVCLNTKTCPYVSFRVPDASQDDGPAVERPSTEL

CC(C)(O/N=C(\C(=O)N[C@H]1CN2CC(C(=O)NCCN3C(=O)c4cc(O)c(O)cc4C3=O)=C(C(=O)O)N2C1=O)c1nc(N)sc1Cl)C(=O)O
MIC (Pseudomonas aeruginosa [1]): > 16 µg/mL | MIC (Acinetobacter baumannii [2]): 1 µg/mL | MIC (Acinetobacter baumannii [3]): > 16 µg/mL | MIC (Acinetobacter baumannii [4]): > 16 µg/mL | concentration at 1 h [5]: 3280 ng/mL | MIC (Acinetobacter baumannii [6]): ≤ 0.25 µg/mL | MIC (Pseudomonas aeruginosa [7]): > 16 µg/mL | MIC (Acinetobacter baumannii [8]): 8 µg/mL | MIC (Acinetobacter baumannii [9]): > 16 µg/mL | MIC (Acinetobacter baumannii [10]): 4 µg/mL | MIC (Acinetobacter baumannii [11]): > 16 µg/mL | MIC (Acinetobacter baumannii [12]): > 16 µg/mL | MIC (Pseudomonas aeruginosa [13]): ≤ 0.25 µg/mL | MIC (Acinetobacter baumannii [14]): 16 µg/mL | MIC (Acinetobacter baumannii [15]): > 16 µg/mL | MIC (Acinetobacter baumannii [16]): > 16 µg/mL | MIC [17]: > 16 µg/mL | MIC (Acinetobacter baumannii [18]): 2 µg/mL | MIC (Acinetobacter baumannii [19]): > 16 µg/mL | MIC (Acinetobacter baumannii [20]): ≤ 0.25 µg/mL | MIC (Pseudomonas aeruginosa [21]): > 16 µg/mL | MIC (Acinetobacter baumannii [22]): ≤ 0.25 µg/mL | MIC (Acinetobacter baumannii [23]): > 16 µg/mL | solubility kinetic [24]: > 100 µM | MIC90 (Acinetobacter baumannii [25]): > 16 µg/mL | MIC (Acinetobacter baumannii [26]): 16 µg/mL | MIC [27]: 1 µg/mL | MIC (Acinetobacter baumannii [28]): 16 µg/mL | MIC (Acinetobacter baumannii [29]): ≤ 0.25 µg/mL | MIC50 (Acinetobacter baumannii [30]): 0.5 µg/mL (≈ 0.693 µM) | MIC90 (Acinetobacter baumannii [30]): > 16 µg/mL | t1/2 [31]: > 1 h | concentration at 6 h [32]: 1320 ng/mL | fraction unbound [33]: 0.06 | inhibition at 30 µM (COX-1): > 50% | t1/2 [34]: > 1 h | MIC (Acinetobacter baumannii [35]): 8 µg/mL | concentration at 4 h [36]: 1340 ng/mL
